{
  "source": "ChEMBL document CHEMBL4406880",
  "about": "“Design, synthesis, and bioactivity of dihydropyrimidine derivatives as kinesin spindle protein inhibitors” (Bioorg Med Chem, 2019)",
  "assay_type_in_all_cases": "functional",
  "key": {"SR": {"system": "SR", "assay": "Growth inhibition of human SR cells incubated for 48 hrs by sulforhodamine B assay", "summary_of_the_method": "(§1)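 NCI-60 five-dose SRB assay. Cells were exposed for 48 h to tenfold dilutions of 0.01, 0.1, 1, 10 and 100 µM, in RPMI 1640 with 5% FBS. Plates fixed with TCA at the time of drug addition served as the time-zero reference. GI50 is the concentration giving a 50% reduction in net growth. TGI is total growth inhibition. LC50 is a net 50% loss of the initial cells.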"}, "UACC-257": {"system": "UACC-257", "assay": "Growth inhibition of human UACC257 cells incubated for 48 hrs by sulforhodamine B assay", "conditions": "UACC-257, 48 h", "summary_of_the_method": "as §1"}, "MDA-MB-231": {"system": "MDA-MB-231", "assay": "Growth inhibition of human MDA-MB-231 cells incubated for 48 hrs by sulforhodamine B assay", "conditions": "MDA-MB-231, 48 h", "summary_of_the_method": "(§2)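 NCI-60 five-dose SRB assay in RPMI 1640 with 5% FBS, 37 °C, 5% CO2. Compound given at five tenfold dilutions, 0.01–100 µM, for 48 h. Adherent cells fixed with TCA, suspension cells with 16% final TCA. Bound SRB read at 515 nm and growth calculated against time-zero and untreated controls. GI50 taken from dose–response curves as the concentration giving a 50% decrease in net cell growth.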"}, "MDA-MB-468": {"system": "MDA-MB-468", "assay": "Growth inhibition of human MDA-MB-468 cells incubated for 48 hrs by sulforhodamine B assay", "conditions": "MDA-MB-468, 48 h", "summary_of_the_method": "as §2"}, "SNB-75": {"system": "SNB-75", "assay": "Induction of apoptosis in human SNB75 cells assessed as early apoptotic cells at 2 uM incubated for 24 hrs by annexin V FITC and propidium iodide based flow cytometry (reference value: 0.82 %)"}, "COLO 205": {"system": "COLO 205", "assay": "Growth inhibition of human COLO205 cells assessed as cell viability at 100 uM incubated for 48 hrs by sulforhodamine B assay", "conditions": "COLO 205, 48 h, read-out: Activity"}, "NCI-H322M": {"system": "NCI-H322M", "assay": "Growth inhibition of human NCI-H322M cells assessed as cell viability at 100 uM incubated for 48 hrs by sulforhodamine B assay", "conditions": "read-out: Activity"}, "NCI-H23": {"system": "NCI-H23", "assay": "Growth inhibition of human NCI-H23 cells assessed as cell viability at 100 uM incubated for 48 hrs by sulforhodamine B assay", "conditions": "NCI-H23, 48 h, read-out: Activity"}, "HL-60(TB) [1]": {"system": "HL-60(TB)", "assay": "Growth inhibition of human HL-60(TB) cells assessed as cell viability at 100 uM incubated for 48 hrs by sulforhodamine B assay", "conditions": "HL-60, 48 h, read-out: Activity", "summary_of_the_method": "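NCI-60 five-dose assay, SRB end-point, same culture conditions. Compound is tested at tenfold dilutions of 0.01, 0.1, 1, 10 and 100 µM for 48 h at 37 °C, with DMSO/PBS vehicle controls. Percentage growth at each concentration is taken against untreated cells and a time-zero plate. GI50 is 50% net growth decrease, TGI is total growth inhibition, and LC50 is 50% loss of initial cells.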"}, "DU-145": {"system": "DU-145", "assay": "Growth inhibition of human DU145 cells assessed as cell viability at 1 uM incubated for 48 hrs by sulforhodamine B assay", "conditions": "DU-145, 48 h, read-out: Activity"}, "PC-3": {"system": "PC-3", "assay": "Growth inhibition of human PC3 cells assessed as cell viability at 1 uM incubated for 48 hrs by sulforhodamine B assay", "conditions": "PC-3, 48 h, read-out: Activity"}, "TK-10": {"system": "TK-10", "assay": "Growth inhibition of human TK10 cells assessed as cell viability at 1 uM incubated for 48 hrs by sulforhodamine B assay", "conditions": "TK-10, 48 h, read-out: Activity"}, "OVCAR-4": {"system": "OVCAR-4", "assay": "Growth inhibition of human OVCAR4 cells assessed as cell viability at 1 uM incubated for 48 hrs by sulforhodamine B assay", "conditions": "OVCAR-4, 48 h, read-out: Activity"}, "UACC-62": {"system": "UACC-62", "assay": "Growth inhibition of human UACC62 cells assessed as cell viability at 1 uM incubated for 48 hrs by sulforhodamine B assay", "conditions": "UACC-62, 48 h, read-out: Activity"}, "SF-268": {"system": "SF-268", "assay": "Growth inhibition of human SF268 cells assessed as cell viability at 1 uM incubated for 48 hrs by sulforhodamine B assay", "conditions": "SF-268, 48 h, read-out: Activity"}, "RXF 393": {"system": "RXF 393", "assay": "Growth inhibition of human RXF393 cells assessed as cell viability at 0.1 uM incubated for 48 hrs by sulforhodamine B assay", "conditions": "RXF 393, 48 h, read-out: Activity"}, "SF-539": {"system": "SF-539", "assay": "Growth inhibition of human SF539 cells assessed as cell viability at 0.1 uM incubated for 48 hrs by sulforhodamine B assay", "conditions": "SF-539, 48 h, read-out: Activity"}, "HT-29": {"system": "HT-29", "assay": "Growth inhibition of human HT-29 cells assessed as cell viability at 0.1 uM incubated for 48 hrs by sulforhodamine B assay", "conditions": "HT-29, 48 h, read-out: Activity"}, "HCC 2998": {"system": "HCC 2998", "assay": "Growth inhibition of human HCC2998 cells assessed as cell viability at 0.1 uM incubated for 48 hrs by sulforhodamine B assay", "conditions": "HCC 2998, 48 h, read-out: Activity"}, "CAKI-1": {"system": "CAKI-1", "assay": "Growth inhibition of human Caki1 cells assessed as cell viability at 0.001 uM incubated for 48 hrs by sulforhodamine B assay relative to control", "conditions": "CAKI-1, 48 h, read-out: Activity"}, "OVCAR-3": {"system": "OVCAR-3", "assay": "Growth inhibition of human OVCAR3 cells assessed as cell viability at 0.001 uM incubated for 48 hrs by sulforhodamine B assay relative to control", "conditions": "OVCAR-3, 48 h, read-out: Activity"}, "HCT-116": {"system": "HCT-116", "assay": "Growth inhibition of human HCT116 cells assessed as cell viability at 0.001 uM incubated for 48 hrs by sulforhodamine B assay relative to control", "conditions": "HCT-116, 48 h, read-out: Activity"}, "HL-60(TB) [2]": {"system": "HL-60(TB)", "assay": "Growth inhibition of human HL-60(TB) cells assessed as cell viability at 0.001 uM incubated for 48 hrs by sulforhodamine B assay relative to control", "conditions": "HL-60, 48 h, read-out: Activity"}, "[3]": {"conditions": "read-out: LC50 (the source's name)"}, "[4]": {"conditions": "read-out: pLC50 (the source's name) (converted)"}},
  "data": [
    {"smiles": "CC1=C(C(=O)OCc2ccccc2)C(c2ccc3c(c2)OCO3)n2c(nc3ccccc32)N1", "note": "(racemic)", "values": [
      {"measurement": "GI50", "setting": "SR; read-out: GI50", "result": 1.71, "unit": "µM"},
      {"measurement": "CC50", "setting": "SR; [3]", "result": "> 100", "unit": "µM"},
      {"measurement": "TGI", "setting": "SR; read-out: TGI", "result": "> 100", "unit": "µM"},
      {"measurement": "GI50", "setting": "SR; read-out: pGI50 (converted)", "result": 1.7, "unit": "µM"},
      {"measurement": "CC50", "setting": "SR; [4]", "result": "> 100", "unit": "µM"},
      {"measurement": "TGI", "setting": "SR; read-out: pTGI", "result": "> 100", "unit": "µM"},
      {"measurement": "GI50", "setting": "UACC-257; read-out: GI50", "result": 0.98, "unit": "µM"},
      {"measurement": "LC50 (concentration killing 50% of the initial cells)", "setting": "UACC-257; read-out: LC50", "result": "> 100", "unit": "µM"},
      {"measurement": "TGI", "setting": "UACC-257; read-out: TGI", "result": "> 100", "unit": "µM"},
      {"measurement": "GI50", "setting": "UACC-257; read-out: pGI50 (converted)", "result": 0.977, "unit": "µM"},
      {"measurement": "LC50 (concentration killing 50% of the initial cells)", "setting": "UACC-257; read-out: pLC50 (converted)", "result": "> 100", "unit": "µM"},
      {"measurement": "TGI", "setting": "UACC-257; read-out: pTGI", "result": "> 100", "unit": "µM"},
      {"measurement": "GI50", "setting": "MDA-MB-231; read-out: GI50", "result": 85.7, "unit": "µM"},
      {"measurement": "CC50", "setting": "MDA-MB-231; [3]", "result": "> 100", "unit": "µM"},
      {"measurement": "TGI", "setting": "MDA-MB-231; read-out: TGI", "result": "> 100", "unit": "µM"},
      {"measurement": "GI50", "setting": "MDA-MB-231; read-out: pGI50 (converted)", "result": 85.1, "unit": "µM"},
      {"measurement": "CC50", "setting": "MDA-MB-231; [4]", "result": "> 100", "unit": "µM"},
      {"measurement": "TGI", "setting": "MDA-MB-231; read-out: pTGI", "result": "> 100", "unit": "µM"},
      {"measurement": "GI50", "setting": "MDA-MB-468; read-out: GI50", "result": 0.27, "unit": "µM"},
      {"measurement": "CC50", "setting": "MDA-MB-468; [3]", "result": "> 100", "unit": "µM"},
      {"measurement": "TGI", "setting": "MDA-MB-468; read-out: TGI", "result": "> 100", "unit": "µM"},
      {"measurement": "GI50", "setting": "MDA-MB-468; read-out: pGI50 (converted)", "result": 0.269, "unit": "µM"},
      {"measurement": "CC50", "setting": "MDA-MB-468; [4]", "result": "> 100", "unit": "µM"},
      {"measurement": "TGI", "setting": "MDA-MB-468; read-out: pTGI", "result": "> 100", "unit": "µM"},
      {"measurement": "Activity", "setting": "SNB-75", "result": 7.65, "unit": "%"},
      {"measurement": "viability at 100 µM", "setting": "COLO 205", "result": 39, "unit": "%"},
      {"measurement": "viability at 100 µM", "setting": "NCI-H322M", "result": 50, "unit": "%"},
      {"measurement": "viability at 100 µM", "setting": "NCI-H23", "result": 44, "unit": "%"},
      {"measurement": "viability at 100 µM", "setting": "HL-60(TB) [1]", "result": 9, "unit": "%"},
      {"measurement": "viability at 1 µM", "setting": "DU-145", "result": 33, "unit": "%"},
      {"measurement": "viability at 1 µM", "setting": "PC-3", "result": 35, "unit": "%"},
      {"measurement": "viability at 1 µM", "setting": "TK-10", "result": 71, "unit": "%"},
      {"measurement": "viability at 1 µM", "setting": "OVCAR-4", "result": 61, "unit": "%"},
      {"measurement": "viability at 1 µM", "setting": "UACC-62", "result": 29, "unit": "%"},
      {"measurement": "viability at 1 µM", "setting": "SF-268", "result": 32, "unit": "%"},
      {"measurement": "viability at 0.1 µM", "setting": "RXF 393", "result": 90, "unit": "%"},
      {"measurement": "viability at 0.1 µM", "setting": "SF-539", "result": 92, "unit": "%"},
      {"measurement": "viability at 0.1 µM", "setting": "HT-29", "result": 99, "unit": "%"},
      {"measurement": "viability at 0.1 µM", "setting": "HCC 2998", "result": 96, "unit": "%"},
      {"measurement": "viability at 0.001 µM", "setting": "CAKI-1", "result": 83, "unit": "%"},
      {"measurement": "viability at 0.001 µM", "setting": "OVCAR-3", "result": 95, "unit": "%"},
      {"measurement": "viability at 0.001 µM", "setting": "HCT-116", "result": 96, "unit": "%"},
      {"measurement": "viability at 0.001 µM", "setting": "HL-60(TB) [2]", "result": 95, "unit": "%"}
    ]}
  ]
}
